# In ChEMBL document CHEMBL3616436, “Synthesis, cytotoxicity and antimicrobial activity of thiourea derivatives incorporating 3-(trifluoromethyl)phenyl moiety” (Eur J Med Chem, 2015):
# Active and inactive are the calls of the source. The rule behind the calls is not given here.
# Assays:
# [1] = system: Yellow fever virus; test: Antiviral activity against Yellow fever virus 17D infected in BHK cells assessed as protection against virus-induced cytopathogenicity after 3 to 4 days by MTT assay; assay type: functional, cell-based
# [2] = system: Candida parapsilosis; test: Antimicrobial activity against Candida parapsilosis ATCC 22019 after 24 hrs by twofold serial microdilution method; assay type: functional, organism-based
# [3] = system: Human immunodeficiency virus 1; test: Antiviral activity against HIV1 3B infected in human MT4 cells assessed as protection against virus-induced cytopathogenicity by MTT assay; assay type: functional, organism-based; settings: Human immunodeficiency virus 1, 3B
# [4] = system: Poliovirus 1; test: Antiviral activity against Poliovirus type 1 ATCC VR-1562 infected in African green monkey Vero 76 cells assessed as reduction of virus-plaque formation after 2 days by crystal violet staining; assay type: functional, organism-based; settings: Enterovirus C, ATCC VR-1562, Vero, 48 h
# [5] = system: Mycobacterium tuberculosis; test: Antimycobacterial activity against drug-sensitive Mycobacterium tuberculosis Spec. 192; assay type: functional
# How it was run: (§1)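 Classical test-tube successive-dilution method in Youmans' modification of Proskauer and Beck liquid medium with 10% bovine serum. Inoculum came from 14-day cultures. DMSO stock was 10 mg/mL, diluted geometrically in medium. Tubes were incubated at 37 °C. Concentrations tested were 3.1, 6.2, 12.5, 25, 50 and 100 µg/ml. MIC is the minimum concentration inhibiting growth relative to compound-free tubes.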
# [6] = Cytotoxicity against human MT4 cells; assay type: cell-based
# [7] = system: Coxsackievirus B5; test: Antiviral activity against Human coxsackievirus B5 ATCC VR-29 infected in African green monkey Vero 76 cells assessed as reduction of virus-plaque formation after 3 days by crystal violet staining; assay type: functional, organism-based; settings: Enterovirus B, ATCC VR-29, Vero, 72 h
# How it was run: (§2)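 Plaque reduction: Vero-76 at 2x10^5 cells/well grown to confluent monolayers, infected 2 h at 50–100 PFU/well; after removing unadsorbed virus, overlay of D-MEM, 1% inactivated FBS, 0.75% methylcellulose with or without serial compound dilutions; 3 days at 37°C, fixed and stained with crystal violet in 50% ethanol, plaques counted; EC50 by linear regression.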
# [8] = system: Vesicular stomatitis virus; test: Antiviral activity against Vesicular stomatitis virus ATCC VR 1540 infected in African green monkey Vero 76 cells assessed as reduction of virus-plaque formation after 2 days by crystal violet staining; assay type: functional, organism-based; settings: ATCC VR 1540, Vero, 48 h
# [9] = Antiviral activity against Bovine viral diarrhea virus 1-NADL ATCC VR-534 infected in MDBK cells assessed as protection against virus-induced cytopathogenicity after 3 to 4 days by MTT assay; assay type: functional, cell-based; settings: Bovine viral diarrhea virus isolates and strains, ATCC VR-534, MDBK
# How it was run: (§3)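 Cells seeded in 96-well plates (BHK 5x10^4, MDBK 3x10^4 cells/well), grown overnight to confluence, infected at m.o.i. 0.01 (BHK for Reo-1, MDBK for BVDV); serial compound dilutions in maintenance medium with 0.5% inactivated FBS added after 1 h; viability by MTT after 3–4 days at 37°C; EC50 for 50% protection by linear regression.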
# [10] = system: Mycobacterium tuberculosis; test: Antimycobacterial activity against Mycobacterium tuberculosis H37Rv ATCC 25618; assay type: functional; how it was run: as §1
# [11] = system: Candida albicans; test: Antimicrobial activity against Candida albicans ATCC 90028 after 24 hrs by twofold serial microdilution method; assay type: functional, organism-based
# [12] = Cytotoxicity against African green monkey Vero 76 cells assessed as cell viability after 48 to 96 hrs by crystal violet staining; assay type: cell-based; settings: chlorocebus sabaeus
# [13] = system: Pseudomonas aeruginosa; test: Antimicrobial activity against Pseudomonas aeruginosa ATCC 15442 after 18 hrs by twofold serial microdilution method; assay type: functional, organism-based
# [14] = system: Bordetella bronchiseptica; test: Antimicrobial activity against Bordetella bronchiseptica ATCC 4617 after 18 hrs by twofold serial microdilution method; assay type: functional, organism-based
# [15] = system: Escherichia coli; test: Antimicrobial activity against Escherichia coli ATCC 10538 after 18 hrs by twofold serial microdilution method; assay type: functional, organism-based
# [16] = system: Candida albicans; test: Antimicrobial activity against Candida albicans ATCC 10231 after 24 hrs by twofold serial microdilution method; assay type: functional, organism-based
# [17] = system: Human alphaherpesvirus 1; test: Antiviral activity against Human herpesvirus 1 KOS ATCC VR-1493 infected in African green monkey Vero 76 cells assessed as reduction of virus-plaque formation after 3 days by crystal violet staining; assay type: functional, organism-based; settings: Human alphaherpesvirus 1, KOS ATCC VR1493, Vero, 72 h; how it was run: as §2
# [18] = system: Escherichia coli; test: Antimicrobial activity against Escherichia coli NCTC 8196 after 18 hrs by twofold serial microdilution method; assay type: functional, organism-based
# [19] = system: Pseudomonas aeruginosa; test: Antimicrobial activity against Pseudomonas aeruginosa NCTC 6749 after 18 hrs by twofold serial microdilution method; assay type: functional, organism-based
# [20] = Cytotoxicity against bovine MDBK cells assessed as cell viability after 48 to 96 hrs by MTT assay; assay type: cell-based, Bos taurus; settings: cattle
# [21] = system: Escherichia coli; test: Antimicrobial activity against Escherichia coli ATCC 25922 after 18 hrs by twofold serial microdilution method; assay type: functional, organism-based
# [22] = system: Mammalian orthoreovirus 1; test: Antiviral activity against Reovirus type-1 ATCC VR-214 infected in BHK cells assessed as protection against virus-induced cytopathogenicity after 3 to 4 days by MTT assay; assay type: functional, cell-based; settings: Mammalian orthoreovirus 1, ATCC VR-214, BHK; how it was run: as §3
# [23] = system: Vaccinia virus; test: Antiviral activity against Human Vaccinia virus ATCC VR-1549 infected in African green monkey Vero 76 cells assessed as reduction of virus-plaque formation after 3 days by crystal violet staining; assay type: functional, organism-based; settings: Orthopoxvirus vaccinia, ATCC VR-1549, Vero, 72 h
# [24] = system: Pseudomonas aeruginosa; test: Antimicrobial activity against Pseudomonas aeruginosa ATCC 27863 after 18 hrs by twofold serial microdilution method; assay type: functional, organism-based
# [25] = Cytotoxicity against BHK cells assessed as cell viability after 48 to 96 hrs by MTT assay; assay type: cell-based, Mesocricetus auratus; settings: hamster
# [26] = system: WIL2-NS; test: Cytotoxicity against human WIL2-NS cells after 96 hrs by MTT assay; assay type: functional
# How it was run: (§4)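 Leukaemia/lymphoma lines seeded at 1×10^5 cells/ml in RPMI-1640 with 10% FCS and penicillin/streptomycin; incubated with serial dilutions at 37°C, 5% CO2; viability by MTT after 96 h; value is concentration reducing proliferation by 50%, with untreated controls undergoing at least three rounds of multiplication.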
# [27] = system: Enterococcus faecalis; test: Antimicrobial activity against Enterococcus faecalis ATCC 29212 at 400 ug after 18 hrs by disc-diffusion method; assay type: functional; settings: ATCC 29212, 18 h, read-out: IZ
# How it was run: (§5)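 Disc diffusion on Mueller-Hinton II agar per CLSI; 9 mm paper discs loaded with 400 µg compound from DMSO solution, dried, placed on agar; growth inhibition zone diameter read after 18 h at 35°C.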
# [28] = system: Micrococcus luteus; test: Antimicrobial activity against Micrococcus luteus ATCC 10240 at 400 ug after 18 hrs by disc-diffusion method; assay type: functional; settings: ATCC 10240, 18 h, read-out: IZ; how it was run: as §5
# [29] = system: CCRF-SB; test: Cytotoxicity against human CCRF-SB cells after 96 hrs by MTT assay; assay type: functional; how it was run: as §4
# [30] = system: Staphylococcus aureus; test: Antimicrobial activity against Staphylococcus aureus NCTC 4163 at 400 ug after 18 hrs by disc-diffusion method; assay type: functional; settings: NCTC 4163, 18 h, read-out: IZ; how it was run: as §5
# [31] = system: Staphylococcus aureus; test: Antimicrobial activity against Staphylococcus aureus ATCC 25923 at 400 ug after 18 hrs by disc-diffusion method; assay type: functional; settings: ATCC 25923, 18 h, read-out: IZ; how it was run: as §5
# [32] = system: Staphylococcus aureus; test: Antimicrobial activity against Staphylococcus aureus ATCC 6538 at 400 ug after 18 hrs by disc-diffusion method; assay type: functional; settings: ATCC 6538, 18 h, read-out: IZ; how it was run: as §5
# [33] = system: Staphylococcus aureus; test: Antimicrobial activity against Staphylococcus aureus ATCC 29213 at 400 ug after 18 hrs by disc-diffusion method; assay type: functional; settings: ATCC 29213, 18 h, read-out: IZ; how it was run: as §5
# [34] = system: Enterococcus hirae; test: Antimicrobial activity against Enterococcus hirae ATCC 10541 at 400 ug after 18 hrs by disc-diffusion method; assay type: functional; how it was run: as §5
# [35] = system: Bacillus subtilis; test: Antimicrobial activity against Bacillus subtilis ATCC 6633 at 400 ug after 18 hrs by disc-diffusion method; assay type: functional; settings: ATCC 6633, 18 h, read-out: IZ; how it was run: as §5
# [36] = system: CCRF-CEM; test: Cytotoxicity against human CCRF-CEM cells after 96 hrs by MTT assay; assay type: functional; how it was run: as §4
# [37] = system: Micrococcus luteus; test: Antimicrobial activity against Micrococcus luteus ATCC 9341 at 400 ug after 18 hrs by disc-diffusion method; assay type: functional; settings: ATCC 9341, 18 h, read-out: IZ; how it was run: as §5
# [38] = system: Staphylococcus epidermidis; test: Antimicrobial activity against Staphylococcus epidermidis ATCC 35984 at 400 ug after 18 hrs by disc-diffusion method; assay type: functional; settings: ATCC 35984, 18 h, read-out: IZ; how it was run: as §5
# [39] = system: Bacillus cereus; test: Antimicrobial activity against Bacillus cereus ATCC 11778 at 400 ug after 18 hrs by disc-diffusion method; assay type: functional; settings: ATCC 11778, 18 h, read-out: IZ; how it was run: as §5
# [40] = system: Staphylococcus epidermidis; test: Antimicrobial activity against Staphylococcus epidermidis ATCC 12228 at 400 ug after 18 hrs by disc-diffusion method; assay type: functional; settings: ATCC 12228, 18 h, read-out: IZ; how it was run: as §5
# [41] = system: Staphylococcus aureus; test: Antimicrobial activity against Staphylococcus aureus ATCC 25923 after 18 hrs by twofold serial microdilution method; assay type: functional; settings: ATCC 25923, 18 h
# [42] = system: Proteus vulgaris; test: Antimicrobial activity against Proteus vulgaris NCTC 4635 at 400 ug after 18 hrs by disc-diffusion method; assay type: functional; how it was run: as §5
# [43] = system: Staphylococcus epidermidis; test: Antimicrobial activity against Staphylococcus epidermidis ATCC 12228 after 18 hrs by twofold serial microdilution method; assay type: functional; settings: ATCC 12228, 18 h
# [44] = system: Staphylococcus aureus; test: Antimicrobial activity against Staphylococcus aureus ATCC 6538 after 18 hrs by twofold serial microdilution method; assay type: functional; settings: ATCC 6538, 18 h
# [45] = system: Staphylococcus epidermidis; test: Antimicrobial activity against Staphylococcus epidermidis ATCC 35984 after 18 hrs by twofold serial microdilution method; assay type: functional; settings: ATCC 35984, 18 h
# [46] = system: Staphylococcus aureus; test: Antimicrobial activity against Staphylococcus aureus NCTC 4163 after 18 hrs by twofold serial microdilution method; assay type: functional; settings: NCTC 4163, 18 h
# [47] = system: Staphylococcus aureus; test: Antimicrobial activity against Staphylococcus aureus ATCC 29213 after 18 hrs by twofold serial microdilution method; assay type: functional; settings: ATCC 29213, 18 h
structure (smiles),measurement,setting,value
CCOC(=O)c1ccc(NC(=S)Nc2cccc(C(F)(F)F)c2)cc1,EC50,[1],> 50 µM
same,Activity,[2],inactive
same,EC50,[3],> 23 µM
same,EC50,[4],> 71 µM
same,MIC,[5],> 100 µg/mL
same,CC50,[6],23 µM
same,EC50,[7],> 71 µM
same,EC50,[8],> 71 µM
same,EC50,[9],> 64 µM
same,MIC,[10],> 100 µg/mL
same,Activity,[11],inactive
same,CC50,[12],71 µM
same,Activity,[13],inactive
same,Activity,[14],inactive
same,Activity,[15],inactive
same,Activity,[16],inactive
same,EC50,[17],> 71 µM
same,Activity,[18],inactive
same,Activity,[19],inactive
same,CC50,[20],64 µM
same,Activity,[21],inactive
same,EC50,[22],> 50 µM
same,EC50,[23],> 71 µM
same,Activity,[24],inactive
same,CC50,[25],50 µM
FC(F)(F)c1cccc(NC(=S)Nc2cccc(Cl)c2)c1,CC50,[26],11 µM
same,EC50,[1],> 9.5 µM
same,zone of inhibition at 400 µg/disc,[27],20 mm
same,EC50,[3],> 10 µM
same,EC50,[4],> 20 µM
same,MIC,[5],100 µg/mL
same,CC50,[6],10 µM
same,EC50,[7],> 20 µM
same,EC50,[8],> 20 µM
same,zone of inhibition at 400 µg/disc,[28],27 mm
same,CC50,[29],9.6 µM
same,EC50,[9],> 19 µM
same,zone of inhibition at 400 µg/disc,[30],29 mm
same,MIC,[10],100 µg/mL
same,zone of inhibition at 400 µg/disc,[31],27 mm
same,zone of inhibition at 400 µg/disc,[32],29 mm
same,zone of inhibition at 400 µg/disc,[33],27 mm
same,inhibition zone (IZ),[34],inactive
same,CC50,[12],20 µM
same,zone of inhibition at 400 µg/disc,[35],26 mm
same,CC50,[36],9.1 µM
same,zone of inhibition at 400 µg/disc,[37],30 mm
same,zone of inhibition at 400 µg/disc,[38],26 mm
same,zone of inhibition at 400 µg/disc,[39],23 mm
same,EC50,[17],> 20 µM
same,zone of inhibition at 400 µg/disc,[40],28 mm
same,CC50,[20],19 µM
same,MIC,[41],32 µg/mL
same,inhibition zone (IZ),[42],inactive
same,MIC,[43],32 µg/mL
same,MIC,[44],32 µg/mL
same,EC50,[22],> 9.5 µM
same,EC50,[23],> 20 µM
same,MIC,[45],64 µg/mL
same,MIC,[46],32 µg/mL
same,MIC,[47],32 µg/mL
same,CC50,[25],9.5 µM
